Source: PubChem BioAssay
Shown are actives, neighbours in structure and some others; about 3.6% of the full set was active somewhere.
HSF1 activator: increases HSF-1 driven luciferase reporter signal; NIH3T3-HGL HSF-1 luciferase reporter, MG132, 8 h; 100% = twice DMSO control signal; activation, % at 9 µM; actives 1.7% (n = 300,000); AID 504408;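 active = mean replicate activation of at least 50% with a set share of replicates each reaching 50%; inconclusive = only one of those two conditions met; inactive = mean below 50% and too few replicates reaching it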;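 also: 0% = median of the neutral control wells and 100% = twice that signal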
MITF act: MITF TRPM1 promoter activation in melanoma cells. SK-MEL-5 TRPM1-promoter luciferase, 24 h; % of positive control, neutral wells = 0. activation, % at 12.5 µM. actives 0.75% (n = 300,000). AID 588334;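 active = mean activation of at least 80% with every replicate also reaching 80%; inconclusive = mean reaches 80% but some replicate falls short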;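 also: 0% = neutral control wells and 100% = parthenolide positive control wells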
SR-BI DiI inh: blocks mouse SR-BI lipid uptake from DiI-HDL; Q61009; inhibition, % at 12.5 µM; actives 0.96% (n = 320,000); AID 488896; ldlA[mSR-BI] CHO cells, DiI-HDL uptake fluorescence, 3 h;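 active = mean replicate inhibition of at least 70% and a set share of replicates each scoring 70 or more; inconclusive = meets just one of the two criteria; inactive = fails both criteria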;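 also: 0% = median of neutral control wells and 100% = median of positive control wells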
Target sequence (Q61009 whole entry, looked up): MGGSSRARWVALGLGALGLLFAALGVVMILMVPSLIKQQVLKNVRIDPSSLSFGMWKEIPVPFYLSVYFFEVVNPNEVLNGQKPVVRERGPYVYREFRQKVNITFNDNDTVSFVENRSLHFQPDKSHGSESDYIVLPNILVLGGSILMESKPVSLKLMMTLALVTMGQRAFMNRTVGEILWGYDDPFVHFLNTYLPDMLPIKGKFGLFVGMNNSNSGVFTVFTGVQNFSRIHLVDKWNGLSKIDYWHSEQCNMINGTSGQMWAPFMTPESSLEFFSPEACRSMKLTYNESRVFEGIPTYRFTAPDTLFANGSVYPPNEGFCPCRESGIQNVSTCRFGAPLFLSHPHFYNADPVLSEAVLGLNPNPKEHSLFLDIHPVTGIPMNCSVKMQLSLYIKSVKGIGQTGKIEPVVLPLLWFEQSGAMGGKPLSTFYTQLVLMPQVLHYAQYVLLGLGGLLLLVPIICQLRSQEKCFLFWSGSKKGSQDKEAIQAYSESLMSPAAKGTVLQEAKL
Wnt bcat act: activates Wnt/beta-catenin signaling in a reporter cell assay; activator, plate reader; activation, % at 9.35 µM; actives 1.2% (n = 300,000); AID 743398; in the data active = activation above about 30%, passing the limit was not always enough; inconclusive = no clear call, values can overlap the other calls;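 also: 0% = neutral control wells and 100% = positive control wells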
SR-BI uptake up: enhances SR-BI lipid uptake from DiI-HDL; CHO ldlA[mSR-BI] cells, DiI-HDL uptake fluorescence, 3 h; 100 = double the neutral-control signal; AID 504775; activation, % at 12.5 µM; actives 0.096% (n = 320,000);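 active = mean replicate activation of at least 60% and every replicate at or above 60%; inconclusive = mean or all-replicate condition met, but not both; inactive = mean below 60% and not all replicates reaching 60%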;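 also: 0% = median plate neutral-control signal and 100% = twice that signal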
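System: LDL receptor-deficient CHO ldlA cells overexpressing murine SR-BI | Timing: 3 h uptake period with compound, 37 °C | Medium: HEPES-buffered (25 mM, pH 7.4) F12 plus 0.5% BSA | Dosing: Single-point compound dose | Signal: Bottom-read fluorescence, 550/595 nm | Read-out: Retained DiI signal reflecting DiI-HDL uptake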
* = called active by the depositor; u = inconclusive; x = not tested or not shown.

SMILES | HSF1 activator | MITF act | SR-BI DiI inh | Wnt bcat act | SR-BI uptake up
O=C(N/N=C/c1ccccc1C(F)(F)F)c1ccc(O)cc1 | 46.9 | 85.7* | 48.9 | 3.1 | -48.9
O=C(Nc1cccc([N+](=O)[O-])c1)c1cnccn1 | 4.2 | -1.6 | -20.5 | 1.6 | 20.5
Brc1ccc(-c2cn3c(n2)SCC3)cc1 | 62.6* | 66.4 | -1.4 | 41.6* | 1.4
COc1ccccc1S(=O)(=O)N(C)C[C@H]1Oc2cc(Br)ccc2S(=O)(=O)N([C@H](C)CO)C[C@H]1C | x | x | x | -0.5 | x
CCCC(=O)N1CCN(c2ccc(NC(=O)c3ccc(Br)o3)cc2)CC1 | -9.4 | 22.6 | 17.6 | x | -17.6
CCc1nnc(NC(=O)Nc2ccccc2OC)s1 | 12.4 | 134.6* | 51.8 | -4.5 | -51.8
O=C(Nc1ccc2c(c1)OCO2)c1cc(-c2cccc(O)c2)on1 | -15.8 | 115.1* | 8.4 | 20.6 | -8.4
Cc1cccc(C(=O)N=c2sccn2C)c1[N+](=O)[O-] | 6.6 | 100.4* | 7.5 | 6.3 | -7.5
Cc1cccc(NC(=S)N2CCN(C(=O)c3ccco3)CC2)c1C | 60.5* | -4.5 | -7.6 | -0.3 | 7.6
COc1ccc(NC(=O)CSc2ccccn2)cc1 | -3.7 | x | -16.3 | 35.6* | 16.3
Oc1ccc(C[C@H]2CNC(=S)N2CC2CCCN2C[C@H](Cc2ccccc2)N2C[C@H](Cc3ccc(O)cc3)N(CC3CCCCC3)C2=S)cc1 (some centres not stated) | x | x | x | -3.7 | x
CC(=O)c1ccc(NC(=O)Nc2ccc(Cl)cc2)cc1 | 46.7 | 125.4* | 31.9 | 17.4 | -31.9
O=C(Nc1ccc(NC(=O)c2cccs2)cc1Cl)c1ccco1 | 30.6 | 60.5 | 36.5 | 45.8* | -36.5
CCOC(=O)C1=CCC(c2cccc(C)c2)N(S(=O)(=O)c2ccc(C)cc2)C1 (configuration not stated) | x | x | x | -1.9 | x
NS(=O)(=O)c1cccc(NC(=O)c2cc3ccccc3o2)c1 | -3.1 | 48.9 | 22.6 | 4.2 | -22.6
COC(=O)c1c(C)[nH]c(C(=O)C(C)OC(=O)C2CC(=O)N(CCc3ccccc3)C2)c1C (configuration not stated) | x | -7.1 | 44.6 | 50.1* | -44.6
C[C@@H]1CN([C@@H](C)CO)C(=O)CCCn2nncc2CO[C@@H]1CN(C)C(=O)Nc1cccc(C(F)(F)F)c1 | x | x | x | -0.8 | x
CCOC(=O)c1nn(-c2ccc3c(c2)CCN3C(C)=O)cc1O | 15.3 | 3.8 | -7.9 | 12.9 | 7.9
CNC(=O)COC(=O)/C=C/c1cn(-c2ccccc2)nc1-c1ccc2c(c1)OCCO2 | -8.1 | -9.2 | -26.4 | 0.9 | 26.4
Cc1ccc(C(=O)/C=C/c2ccc3c(c2)OCO3)o1 | 59.5* | 19.8 | 9.3 | 11.3 | -9.3
Cc1cc(C)n2nc(-c3ccc(Cl)cc3)cc2n1 | 37.2 | 23.5 | 41.9 | 34.1* | -41.9
O=C(O)c1ccc(Nc2nc(-c3cc4ccccc4oc3=O)cs2)cc1O | 65.0* | -2.6 | -2.6 | 12.9 | 2.6
Cc1ccc(OCc2nc(-c3ccccc3)no2)c(C)c1 | 109.0* | 79.7 | -12.6 | x | 12.6
COc1ccc(OC)c(CN2CCN(C(=O)c3cccc(S(=O)(=O)Nc4ccccc4OC)c3)CC2)c1 | 5.4 | -1.1 | 76.9* | -3.7 | -76.9
CC(CNC(=O)[C@@H](Cc1ccccc1)NC(=O)[C@H]1O[C@@H](n2cnc3c(=O)[nH]c(N)nc32)[C@H](O)[C@@H]1O)c1ccccc1 (some centres not stated) | x | x | x | 1.5 | x
SMILES | HSF1 activator | MITF act | SR-BI DiI inh | Wnt bcat act | SR-BI uptake up
C=CCSc1cc(C)nc2c(-c3ccccc3)cnn12 | 47.5 | 11.9 | 18.7 | 32.5* | -18.7
O=C1NC[C@H](CCCCN2C[C@H](Cc3ccc(O)cc3)N(Cc3ccccc3)C(=O)C2=O)N(CCc2ccccc2)C1=O | x | x | x | -4.8 | x
NNc1nc(-c2ccccc2Cl)nc2sc3c(c12)CCCC3 | 46.0 | 49.9 | 6.6 | 45.9* | -6.6
CC1CCc2nc(NC(=O)c3ccco3)sc2C1 (configuration not stated) | -27.3 | -31.2 | 19.3 | x | -19.3
O=C(Oc1c(Br)cc(C(=S)N2CCOCC2)cc1Br)c1ccc(Cl)cc1 | -0.7 | x | -3.2 | x | 3.2
Cc1ccc(S(=O)(=O)NN=Cc2ccccc2Cl)cc1 | x | x | x | 33.5* | x
COC(=O)C1=C(C)N(C)C(=NCc2ccc(OC)cc2)NC1c1cccc(Cl)c1 (configuration not stated) | x | x | x | -1.6 | x
COc1cccc(C2C(C(=O)c3cc4ccccc4o3)=C(O)C(=O)N2c2cc(C)on2)c1OC (configuration not stated) | 6.1 | 2.4 | -16.8 | x | 16.8
CCCCNC(=O)C(NC(=O)c1cccc2ccccc12)C(=O)c1ccccc1 (configuration not stated) | x | x | x | -4.2 | x
COc1ccc(/C=N/Nc2ccccn2)cc1O | 6.2 | 84.7* | x | 47.7* | x
Cc1cc(C)c2c(N)c(C(=O)NCC3CCCCC3)sc2n1 | 14.8 | 88.5* | 14.0 | -3.7 | -14.0
C=CCOc1ccc2c(OC)c3ccoc3nc2c1OC | 26.3 | 26.5 | 6.8 | 35.4* | x
CC(OC(=O)c1ccc(Br)o1)C(=O)NCC1CCCCC1 (configuration not stated) | x | x | -7.5 | -2.3 | 7.5
COc1ccc(S(=O)(=O)Nc2cc(C(C)C)c(O)cc2C)cc1 | 0.9 | x | -4.9 | -0.9 | 4.9
CC(C)Cc1cc(C(=O)Nc2ccccc2)c2ccccc2n1 | -9.9 | x | 70.2* | -0.4 | -70.2
CCNC(=O)C1(C)CCN(C(=O)c2cccc3ccccc23)C1 (configuration not stated) | x | x | x | -2.4 | x
CCOc1ccc(Cc2c(Cl)nc(SC)nc2N(C)C)cc1 | 5.5 | -13.8 | -1.5 | -6.3 | 1.5
CN(C(=O)COC(=O)c1cccc(Cl)c1)C1CCS(=O)(=O)C1 (configuration not stated) | x | 7.4 | -16.5 | -0.9 | 16.5
CCOC(=O)c1csc(NC(=O)c2ccc(OC)c(OC)c2)n1 | -7.8 | -5.5 | 77.4* | 4.4 | -77.4
Cc1ccc(CN2C(=O)CSC2c2cccnc2)cc1 (configuration not stated) | -3.2 | -2.9 | 15.6 | -2.9 | -15.6
CC[C@H](C)/C=C(C)/C=C/C(=O)Cc1cc(O)c(C)c(O)c1C=O | 78.3* | 0.0 | 5.2 | -1.5 | -5.2
COc1ccc(/C=C2\CCC(C3CCCC3)C2=O)cc1 (configuration not stated) | 23.4 | 97.7* | 8.4 | -1.0 | -8.4
COCOCCn1cc(CN2CCS(=O)(=O)N(Cc3ccc(-c4ccc(F)nc4)cc3)C(C)C2=O)nn1 (configuration not stated) | x | x | x | -1.0 | x
CCOC(=O)c1c(NC(=S)Nc2cccc(C)c2)sc2c1CC(C)(C)SC2 | 3.4 | -10.8 | 86.9* | -3.3 | -86.9
CCOC(=O)N/N=C/c1cn(CCCOc2ccccc2)c2ccccc12 | 18.5 | 2.4 | 62.2 | x | -62.2
